Experimental data: ChEMBL document CHEMBL4425095, “Novel Cephalosporins Selectively Active on Nonreplicating Mycobacterium tuberculosis” (J Med Chem, 2016)
Values after ≈ are worked out from the molar mass of the structure shown. Active and inactive are the calls of the source. The rule behind the calls is not given here.

How the values were obtained:
[1] = system: Mycobacterium tuberculosis; test: Antimycobacterial activity against replicating Mycobacterium tuberculosis mc2 6220 harboring panCD/lysA deletion mutant incubated for 3 days measured at OD580 = 0.01 by two-fold serial dilution method; format: functional
[2] = system: Mycobacterium tuberculosis; test: Antimycobacterial activity against non-replicating Mycobacterium tuberculosis mc2 6220 harboring panCD/lysA deletion mutant incubated for 6 days measured at OD580 = 0.01 by two-fold serial dilution method; format: functional
How it was run: (§1)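 M. tuberculosis mc26220 washed twice in PBS-tyloxapol and resuspended in Sauton's-based nonreplicating medium (pH 5.0, butyrate 0.05%, BSA, tyloxapol, lysine, pantothenate, 0.5 mM NaNO2). Incubated at 1% O2, 5% CO2 with 2-fold serially diluted compound from DMSO. After 3 days, diluted 5-fold in fresh replicating medium for outgrowth at 20% O2. Reported as MIC90.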

[3] = system: Mycobacterium tuberculosis; test: Antimycobacterial activity against non-replicating Mycobacterium tuberculosis mc2 6220 harboring panCD/lysA deletion mutant incubated for 3 days measured at OD580 = 0.01 by two-fold serial dilution method; format: functional; how it was run: as §1
[4] = system: Mycobacterium tuberculosis; test: Antimycobacterial activity against non-replicating Mycobacterium tuberculosis mc2 6220 harboring panCD/lysA deletion mutant incubated for 3 days measured at OD580 = 0.1 by two-fold serial dilution method; format: functional; how it was run: as §1
[5] = system: Mycobacterium tuberculosis; test: Antimycobacterial activity against non-replicating Mycobacterium tuberculosis mc2 6220 harboring panCD/lysA deletion mutant incubated for 7 days measured at OD580 = 0.1 by two-fold serial dilution method; format: functional; how it was run: as §1
[6] = system: Mycobacterium tuberculosis; test: Antimycobacterial activity against replicating Mycobacterium tuberculosis mc2 6220 harboring panCD/lysA deletion mutant by two-fold serial dilution method; format: functional
How it was run: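 M. tuberculosis mc26220 in replicating medium supplemented with glycerol (final 0.5%), OADC, casamino acids 0.05%, lysine 240 μg/mL and pantothenate 24 μg/mL. Exposed to 2-fold serially diluted compound from DMSO. OD580 read after 7 days at 20% O2, 5% CO2. Reported as MIC90.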

[7] = system: Mycobacterium tuberculosis; test: Antimycobacterial activity against non-replicating Mycobacterium tuberculosis mc2 6220 harboring panCD/lysA deletion mutant incubated for 6 days measured at OD580 = 0.1 by two-fold serial dilution method; format: functional; how it was run: as §1
[8] = system: Mycobacterium tuberculosis; test: Antimycobacterial activity against non-replicating Mycobacterium tuberculosis mc2 6220 harboring panCD/lysA deletion mutant incubated for 7 days measured at OD580 = 0.01 by two-fold serial dilution method; format: functional; how it was run: as §1
[9] = system: Mycobacterium tuberculosis; test: Antimycobacterial activity against non-replicating Mycobacterium tuberculosis mc2 6220 harboring panCD/lysA deletion mutant incubated for 7 days measured at OD580 = 0.01 by high throughput screen assay; format: functional, organism-based

CCCOC(=O)C1=C(C)CS[C@@H]2[C@H](NC(=O)COc3ccccc3)C(=O)N12
MIC90 [1]: >100 µg/mL
MIC90 [2]: 0.64 µg/mL (≈ 1.64 µM)
MIC90 [3]: 0.9 µg/mL (≈ 2.3 µM)
MIC90 [4]: 1.76 µg/mL (≈ 4.51 µM)
MIC90 [5]: 1.05 µg/mL (≈ 2.69 µM)
MIC90 [6]: >100 µg/mL
MIC90 [7]: 1.05 µg/mL (≈ 2.69 µM)
MIC90 [8]: 0.64 µg/mL (≈ 1.64 µM)
Activity [9]: Active
